The results in this text go back to ChEMBL document CHEMBL4321805, “A Conformational Restriction Strategy for the Identification of a Highly Selective Pyrimido-pyrrolo-oxazine mTOR Inhibitor” (J Med Chem, 2019).

One series has as its target T1, Cytochrome P450 1A2 (Homo sapiens, UniProt P05177).
T1 sequence (P05177 whole entry): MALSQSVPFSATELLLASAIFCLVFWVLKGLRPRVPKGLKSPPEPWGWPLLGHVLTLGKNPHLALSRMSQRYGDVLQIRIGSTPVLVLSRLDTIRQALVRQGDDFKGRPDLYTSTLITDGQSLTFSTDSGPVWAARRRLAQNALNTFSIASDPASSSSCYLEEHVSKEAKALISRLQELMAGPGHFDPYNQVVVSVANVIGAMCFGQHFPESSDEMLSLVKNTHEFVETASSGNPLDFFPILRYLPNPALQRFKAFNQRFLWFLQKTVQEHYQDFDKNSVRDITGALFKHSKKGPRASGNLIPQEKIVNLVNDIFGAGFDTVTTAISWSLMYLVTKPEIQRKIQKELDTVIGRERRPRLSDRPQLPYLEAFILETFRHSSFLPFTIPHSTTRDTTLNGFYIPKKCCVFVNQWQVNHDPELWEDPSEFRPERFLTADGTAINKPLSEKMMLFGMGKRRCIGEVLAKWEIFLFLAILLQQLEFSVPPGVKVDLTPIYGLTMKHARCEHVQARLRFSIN
Kind of series: Drug level treated with 5-((R)-4-((R)-3-Methylmorpholino)-5a,6,8,9-tetrahydro-5H-pyrimido[5',4':4,5]pyrrolo[2,1-c][1,4]oxazin-2-yl)pyrimidin-2-amine assessed as recombinant human CYP1A2-mediated compound formation incubated for 60 mins by LC/MS analysis. The class given is ADME. The note with it: recombinant enzyme, 1 h. The method in brief: (§1)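 Human recombinant CYP1A1 or CYP1A2 Supersomes (25 pmol/mL) incubated with compound at 1 μM (0.25% DMSO) plus NADP+-regenerating cofactors at 37 °C for 60 min. Reaction stopped with ACN containing internal standard. Parent and metabolites expressed as percentage of total peak areas.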

The target of the next series is T2, Cytochrome P450 1A1 (Homo sapiens, UniProt P04798).
T2 sequence (P04798 whole entry): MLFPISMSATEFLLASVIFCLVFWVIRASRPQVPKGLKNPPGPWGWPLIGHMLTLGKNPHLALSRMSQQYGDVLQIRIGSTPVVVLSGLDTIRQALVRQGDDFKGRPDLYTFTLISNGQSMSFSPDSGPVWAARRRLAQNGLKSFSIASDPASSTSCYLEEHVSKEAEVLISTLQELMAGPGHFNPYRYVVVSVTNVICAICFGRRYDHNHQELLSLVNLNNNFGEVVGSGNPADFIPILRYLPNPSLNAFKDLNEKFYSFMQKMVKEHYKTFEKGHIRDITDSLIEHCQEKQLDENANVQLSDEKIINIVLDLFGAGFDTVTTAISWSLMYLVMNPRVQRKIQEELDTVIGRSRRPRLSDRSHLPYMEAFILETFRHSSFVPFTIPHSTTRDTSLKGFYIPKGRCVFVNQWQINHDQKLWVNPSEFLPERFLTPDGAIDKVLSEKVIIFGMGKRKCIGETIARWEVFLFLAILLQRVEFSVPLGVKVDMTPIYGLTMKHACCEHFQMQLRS
Kind of series: Drug level treated with 5-((R)-4-((R)-3-Methylmorpholino)-5a,6,8,9-tetrahydro-5H-pyrimido[5',4':4,5]pyrrolo[2,1-c][1,4]oxazin-2-yl)pyrimidin-2-amine assessed as recombinant human CYP1A1-mediated compound formation incubated for 60 mins by LC/MS analysis. The class given is ADME. The note with it: recombinant enzyme, 1 h. The method, boiled down:
as §1

Each structure is given as a SMILES string.

As for `CC(C=O)N(CCO)c1nc(-c2cnc(N)nc2)nc2c1C[C@@H]1COCCN21` (some centres not stated), the Drug metabolism result at Cytochrome P450 1A2 and on Cytochrome P450 1A1 was “Metabolite_Detected” in each case.
